Measurements published in PMC7820547 (iScience, 2021).
Changes are numbered by the printed parent chain.

Experiments:
[1] = biological target: T1, hSHMT2 E98L (Homo sapiens, UniProt P34897, E98L); experiment: Surface plasmon resonance binding of Gly-DCA to mutant hSHMT2 E98L; conditions: SPR, 25°C
T1 sequence (P34897 30-504 E98L): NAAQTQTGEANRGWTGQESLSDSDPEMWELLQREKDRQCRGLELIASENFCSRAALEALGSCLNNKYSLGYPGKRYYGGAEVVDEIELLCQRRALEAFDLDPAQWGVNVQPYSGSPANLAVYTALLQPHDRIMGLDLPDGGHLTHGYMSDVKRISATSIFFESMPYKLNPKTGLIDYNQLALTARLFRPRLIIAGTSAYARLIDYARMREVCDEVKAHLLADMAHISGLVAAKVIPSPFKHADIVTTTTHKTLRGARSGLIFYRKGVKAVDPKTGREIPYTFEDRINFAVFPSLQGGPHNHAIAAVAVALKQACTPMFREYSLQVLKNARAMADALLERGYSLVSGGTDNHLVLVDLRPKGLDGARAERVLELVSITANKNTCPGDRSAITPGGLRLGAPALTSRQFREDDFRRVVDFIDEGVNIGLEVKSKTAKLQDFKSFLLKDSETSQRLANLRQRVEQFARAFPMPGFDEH
In short: (§1)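 Wild-type or mutant His6-hSHMT2 was captured on an NTA sensor chip in each cycle. Analyte (test compound) was run at 0.8, 0.4, 0.2, 0.1, 0.05 and 0.025 µM in 10 mM HEPES pH 7.5, 200 mM NaCl, 2 mM β-mercaptoethanol, 50 µM PLP, 0.01% Tween 20 and 5% DMSO. Contact 30 s, dissociation 300 s; Scatchard-derived Kd.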

[2] = biological target: T2, hSHMT1 R402A (Homo sapiens, UniProt P34896, R402A); experiment: Surface plasmon resonance binding of Gly-DCA to mutant hSHMT1 R402A; conditions: SPR, 25°C
T2 sequence (P34896 1-483 R402A): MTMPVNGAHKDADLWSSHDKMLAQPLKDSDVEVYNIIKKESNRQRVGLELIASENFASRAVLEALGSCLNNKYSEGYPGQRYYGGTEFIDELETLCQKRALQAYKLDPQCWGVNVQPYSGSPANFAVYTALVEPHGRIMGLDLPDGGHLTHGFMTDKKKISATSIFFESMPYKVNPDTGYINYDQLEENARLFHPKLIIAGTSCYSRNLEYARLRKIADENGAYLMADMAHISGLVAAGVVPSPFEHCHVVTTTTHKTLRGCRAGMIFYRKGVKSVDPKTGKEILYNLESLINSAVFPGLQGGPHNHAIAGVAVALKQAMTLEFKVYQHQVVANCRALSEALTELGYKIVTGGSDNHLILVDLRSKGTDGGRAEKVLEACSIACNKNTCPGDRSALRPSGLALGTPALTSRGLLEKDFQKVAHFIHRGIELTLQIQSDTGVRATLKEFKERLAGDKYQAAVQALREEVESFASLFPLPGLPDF
In short: (§2)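 His6-hSHMT1, wild type or point mutant, was captured fresh on an NTA sensor chip each cycle. Contact 30 s, dissociation 300 s; Kd by Scatchard analysis.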

[3] = biological target: T3, hSHMT1 WT (Homo sapiens, UniProt P34896); experiment: Surface plasmon resonance binding of Gly-DCA to hSHMT1 WT
T3 sequence (P34896 1-483): T2 sequence (P34896 1-483 R402A) with A402R
In short: as §2

[4] = biological target: T4, hSHMT1 (Homo sapiens, UniProt P34896); experiment: Differential scanning calorimetry; format: binding; conditions: DSC, 50 μM Gly-DCA, 18 μM hSHMT1; Tm without ligand 69.6°C
T4 sequence (P34896 1-483): T2 sequence (P34896 1-483 R402A) with A402R
In short: (§3)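 Recombinant His6-tagged human enzyme from E. coli BL21(DE3)pLysS, Ni-NTA then gel filtration. Scanned 20 to 110 °C at 1 °C/min in 10 mM HEPES pH 7.5, 0.5 mM EDTA, 2 mM β-mercaptoethanol and 1% DMSO, with 18 µM (1.0 mg/mL) enzyme and 50 µM test compound. hSHMT1 used 100 mM NaCl and no PLP; hSHMT2 used 200 mM NaCl and 50 µM PLP. Non-two-state denaturation model fitted.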

[5] = biological target: T4, hSHMT1; conditions: ITC, ref Nonaka et al., 2019, cited from earlier work
[6] = biological target: T5, hSHMT2 (Homo sapiens, UniProt P34897); experiment: Isothermal titration calorimetry; format: binding
T5 sequence (P34897 30-504): T1 sequence (P34897 30-504 E98L) with L69E
In short: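 Purified His6-hSHMT2 (28.9 µM) in the cell was titrated with 300 µM test compound from the syringe at 37 °C, stirring 750 rpm. One small initial injection, then 12 injections at 180 s intervals; thermodynamic parameters were calculated from the titration.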

[7] = biological target: T6, hSHMT2 R425A (Homo sapiens, UniProt P34897, R425A); experiment: Surface plasmon resonance binding of Gly-DCA to mutant hSHMT2 R425A; conditions: SPR, 25°C
T6 sequence (P34897 30-504 R425A): T1 sequence (P34897 30-504 E98L) with L69E, R396A
In short: as §1

[8] = biological target: T7, hSHMT1 E75L (Homo sapiens, UniProt P34896, E75L); experiment: Surface plasmon resonance binding of Gly-DCA to mutant hSHMT1 E75L
T7 sequence (P34896 1-483 E75L): T2 sequence (P34896 1-483 R402A) with E75L, A402R
In short: as §2

[9] = biological target: T8, hSHMT2 WT (Homo sapiens, UniProt P34897); experiment: Surface plasmon resonance binding of Gly-DCA to hSHMT2 WT
T8 sequence (P34897 30-504): T1 sequence (P34897 30-504 E98L) with L69E
In short: as §1

[10] = biological target: T5, hSHMT2; experiment: Differential scanning calorimetry; format: binding; conditions: DSC, 50 μM Gly-DCA, 18 μM hSHMT2, 50 μM PLP; Tm without ligand 65.1°C
In short: as §3

[11] = biological target: T5, hSHMT2; experiment: Inhibition assay of Ser-Gly conversion; format: biochemical
[12] = ITC, 37°C, pH 7.5, 200 mM NaCl, 50 μM PLP

binding affinity for hSHMT2 E98L [1]	binding affinity for hSHMT1 R402A [2]	Kd [3] [µM]	Tm of hSHMT1 w/ Gly-DCA [4] [°C]	Kd [6] [µM]	hSHMT2 N (stoichiometry, binding ratio) ([6]; ITC, 37°C)	hSHMT2 ΔG [6, 12] [kcal/mol]	hSHMT2 ΔH [6, 12] [kcal/mol]	hSHMT2 −TΔS [6, 12] [kcal/mol]	binding affinity for hSHMT2 R425A [7]	Kd [8] [µM]	Kd [9] [µM]	Tm of hSHMT2 w/ Gly-DCA [10] [°C]	IC50 [11] [µM]	SMILES	hSHMT1 ΔG ([5]; 100 mM NaCl, 0 µM PLP) [kcal/mol]	hSHMT1 ΔH ([5]; 100 mM NaCl, 0 µM PLP) [kcal/mol]	hSHMT1 −TΔS ([5]; 100 mM NaCl, 0 µM PLP) [kcal/mol]	hSHMT1 N (stoichiometry, binding ratio) [5]	Kd ([5]; read-out: hSHMT1 Kd, 100 mM NaCl, 0 µM PLP) [µM]
too weak to quantitate	too weak to quantitate	7.6	78.8	0.25	0.83	-9.4	-8.6	-0.8	too weak to quantitate	73.5	0.064	77.4	–	CC(CCC(=O)NCC(=O)O)C1CCC2C3CCC4CC(O)CCC4(C)C3CC(O)C12C (stereo not shown) [Gly-DCA, glycodeoxycholic acid]	-7.4	-2.2	-5.2	1.06	5.7
–	–	–	–	–	–	–	–	–	–	–	–	–	2.6	C[C@H](CCC(=O)NCCS(=O)(=O)O)[C@H]1CC[C@H]2[C@@H]3CC[C@@H]4C[C@H](O)CC[C@]4(C)[C@H]3CC[C@]12C [Tau-LCA, taurolithocholic acid]	–	–	–	–	–
